Series [1] has as its system Jurkat. The series can be described thus: Immunosuppression-mediated antiproliferative activity against human Jurkat T cells assessed as inhibition of cell growth incubated for 48 hrs by VPD450 staining based flow cytometry. Type of series: functional. An outline of the steps: (§1)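 Cells stained with VPD450 (2 μL of 1 mM dye per 10-30×10^6 cells in 1 mL PBS, 15 min, 37 °C), washed. PBMC: 50×10^3 cells/well with anti-CD3/anti-CD28, serial compound dilutions, 72 h. Jurkat: 50×10^3 cells/well, 48 h. 37 °C, 5% CO2, triplicate. Dye dilution by flow cytometry; EC50 from curve fit.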

A further series has as its system PBMC. The experiment in a line: Immunosuppression-mediated antiproliferative activity against anti-CD3/anti-CD28-stimulated human PBMC cells assessed as inhibition of cell growth incubated for 72 hrs in presence of GMP by VPD450 staining based flow cytometry. It is filed as functional. An outline of the steps: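 VPD450-stained PBMC, 50×10^3 cells/well, anti-CD3/anti-CD28 stimulation, serial compound dilutions plus GMP at 50 μM in the well. Incubated 72 h at 37 °C, 5% CO2, in triplicate. Proliferation read by flow cytometry as dye dilution and expressed relative to controls.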
On the technique in general: Flow cytometry measures light scatter and fluorescence of single cells or particles in a stream.

Series [2] in a line: Selectivity index, ratio of IC50 for cytotoxicity against human Jurkat T cells by MTT assay to EC50 for antiproliferative activity against human Jurkat T cells by VPD450 staining based flow cytometry. The method in brief: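 Jurkat IC50 from the 48 h MTT assay (50×10^3 cells/well, triplicate) divided by Jurkat EC50. […] Cells treated 48 h with serial dilutions, then dye dilution read by flow cytometry and fitted.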
For orientation: Formazan colour is commonly taken as a measure of viable cells.

Series [3] relates to Jurkat. The experiment in a line: Immunosuppression-mediated cytotoxicity against human Jurkat T cells assessed as reduction in cell viability incubated for 48 hrs by MTT assay. Type of series: cell-based. An outline of the steps:
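Jurkat cells in RPMI-1640 with 10% FBS and P/S, 50×10^3 cells/well, exposed in triplicate to serial dilutions from 1 mg/mL (DMSO/medium) for 48 h at 37 °C, 5% CO2. MTT (5 mg/ml) then added for 3 h. Formazan dissolved in 0.4 N HCl–isopropanol, absorbance read at 570 nm. IC50 from curve fitting; viability at 1 mg/mL used where IC50 could not be reached.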

Series [4] is described as follows: Immunosuppression-mediated cytotoxicity against anti-CD3/anti-CD28-stimulated human PBMC cells assessed as reduction in cell viability incubated for 72 hrs by MTT assay. It is filed as cell-based. The method in brief:
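PBMC from buffy coats of healthy donors, isolated on a Ficoll gradient with erythrocyte lysis. Plated at 50×10^3 cells/well with anti-CD3/anti-CD28, serial compound dilutions, in triplicate. Incubated 72 h, 37 °C, 5% CO2. MTT added for 3 h, formazan dissolved in acidified isopropanol (0.4 N HCl), A570 read. Three donors averaged; IC50 from curve fit.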

A short description of series [5]: Immunosuppression-mediated antiproliferative activity against anti-CD3/anti-CD28-stimulated human PBMC cells assessed as inhibition of cell growth incubated for 72 hrs by VPD450 staining based flow cytometry. Type of series: functional. An outline of the steps: as §1
Series [6] can be described thus: Stability in human Jurkat T cells assessed as compound remaining at EC50 concentration after 5 days by HPLC-MS analysis. It is filed as ADME, cell-based. The settings on record: time 5 day, read-out: Stabilty. An outline of the steps: (§2)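 Compounds incubated at their EC50 concentrations with Jurkat cells for 5 days, sampled daily. Amount measured by HPLC-MS: C18 column at 40 °C, 0.4 mL/min, 0.1% HCOOH water to ACN/MeOH gradient, UV 254 nm, ESI-MS. Peak area on day 1 taken as 100%.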

Series [7] is described as follows: Selectivity index, ratio of IC50 for cytotoxicity against human PBMC by MTT assay to EC50 for antiproliferative activity against human PBMC by VPD450 staining based flow cytometry. The method in brief:
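Ratio of the MTT cytotoxicity IC50 (72 h, stimulated PBMC) to the VPD450 antiproliferative EC50 (72 h, stimulated PBMC), both from fitted concentration-response curves.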

Series [8] can be described thus: Stability in human Jurkat T cells assessed as compound remaining at EC50 concentration after 3 days by HPLC-MS analysis. It is filed as ADME, cell-based. The settings on record: time 3 day, read-out: Stabilty. The method in brief: as §2
The test system of series [9] is Jurkat. The series can be described thus: Immunosuppression-mediated antiproliferative activity against human Jurkat T cells assessed as inhibition of cell growth at 1 mg/ml incubated for 48 hrs by VPD450 staining based flow cytometry relative to control. Type of series: functional. More on the design: scale not given: the % may be the effect or the level left. An outline of the steps:
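Jurkat cells stained with VPD450 (2 μL of 1 mM dye per 10-30×10^6 cells, 15 min, 37 °C) and plated at 50×10^3 cells/well. Compound added at the top concentration, 1 mg/mL (1 mg dissolved in 20 μL DMSO, made up to 1 mL with medium). 48 h at 37 °C, 5% CO2, in triplicate. Read by flow cytometry; […].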

For series [10], the system named is Jurkat. The experiment in a line: Immunosuppression-mediated cytotoxicity against human Jurkat T cells assessed as reduction in cell viability at 1 mg/ml incubated for 48 hrs by MTT assay relative to control. It is filed as cell-based. An outline of the steps: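 Jurkat cells (RPMI-1640, 10% FBS) plated at 50×10^3 cells/well and exposed to 1 mg/mL compound (1 mg in 20 μL DMSO, made up to 1 mL with medium). 48 h at 37 °C, 5% CO2, in triplicate. MTT (5 mg/mL stock) for 3 h, acidified isopropanol, A570. Viability calculated at that concentration.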

Series [11] can be described thus: Immunosuppression-mediated cytotoxicity against anti-CD3/anti-CD28-stimulated human PBMC cells assessed as reduction in cell viability at 1 mg/ml incubated for 72 hrs by MTT assay relative to control. Type of series: cell-based. The method in brief:
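Anti-CD3/anti-CD28-stimulated PBMC, 50×10^3 cells/well, exposed to compound at the highest concentration, 1 mg/mL, for 72 h at 37 °C, 5% CO2, in triplicate. MTT for 3 h, acidified isopropanol, A570. Viability calculated at that concentration; three donors averaged.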

The source made the active and inactive calls. The calls are words filed in the database; no cut-off is given here. Where a SMILES comes first, the peptide text is derived from it. [ ]: non-standard residue; d: D form. The star is where a group is joined. Mycophenolyl = COc1c(C)c2c(c(O)c1C/C=C(\C)CCC(=O)*)C(=O)OC2; Arg(NO2) = N=C(NCCC[C@H](N)C(=O)O)N[N+](=O)[O-]; βAla = NCCC(=O)O

With `COC(=O)[C@@H](NC(=O)CC/C(C)=C/Cc1c(O)c2c(c(C)c1OC)COC2=O)[C@@H](C)O`, the EC50 (in the series on Jurkat [1]; in series [5]) was 10 µM throughout. Besides, the result with PBMC was inactive. Moreover, the “Ratio IC50/EC50” value came to 1.8 in [2] and 5.7 in [7]. Besides, the IC50 in the series with Jurkat [3] is 17 µM; in [4] it was 57 µM. In series [6], the remaining at 120 h is greater than 40%.
Consider `COC(=O)[C@H](CCCNC(=N)N[N+](=O)[O-])NC(=O)[C@@H]1CCCN1C(=O)[C@H](CCCCNC(=O)[C@H](C)N)NC(=O)[C@@H](NC(=O)CC/C(C)=C/Cc1c(O)c2c(c(C)c1OC)COC2=O)[C@@H](C)O` (Mycophenolyl-TK(Ala)P[Arg(NO2)]-OMe), for which the remaining at 72 h in [8] was 50%. Moreover, in the series on Jurkat [9], the Activity is 55.31%. For the same molecule, the 50% inhibitory concentration (IC50) in the series on Jurkat [3] is 1000 µM; in series [4], 560 µM. In addition, the EC50 in [5] amounted to 259 µM. The “Ratio IC50/EC50” value in series [7] is on record as 2.2.
As for `COC(=O)[C@H](CCCNC(=N)N[N+](=O)[O-])NC(=O)[C@@H]1CCCN1C(=O)[C@H](CCCCNC(=O)[C@@H](N)C(C)C)NC(=O)[C@@H](NC(=O)CC/C(C)=C/Cc1c(O)c2c(c(C)c1OC)COC2=O)[C@@H](C)O` (Mycophenolyl-TK(Val)P[Arg(NO2)]-OMe), the result in the series on PBMC was inactive. For the same molecule, the Activity in the series on Jurkat [9] is given as 55.1%; in the series on Jurkat [10], 66.56%; in [11], 56.81%. In [5], the 50% effective concentration (EC50) was 432 µM.
As for `COC(=O)[C@H](CCCNC(=N)N[N+](=O)[O-])NC(=O)[C@@H]1CCCN1C(=O)[C@H](CCCCN)NC(=O)[C@@H](NC(=O)CC/C(C)=C/Cc1c(O)c2c(c(C)c1OC)COC2=O)[C@@H](C)O` (Mycophenolyl-TKP[Arg(NO2)]-OMe), the Activity with Jurkat [9] is recorded as 60.78%; in the series on Jurkat [10], 85.82%; in [11], 99.09%. In addition, the EC50 in series [5] turned out to be 130 µM.
For the molecule `COC(=O)[C@@H](NC(=O)[C@H](CCCCNC(=O)CN)NC(=O)[C@@H]1CCCN1C(=O)[C@H](CCCNC(=N)N[N+](=O)[O-])NC(=O)CC/C(C)=C/Cc1c(O)c2c(c(C)c1OC)COC2=O)[C@@H](C)O` (Mycophenolyl-[Arg(NO2)]PK(Gly)T-OMe), the Activity with Jurkat [9] was 56.72%. In addition, the IC50 in the series with Jurkat [3] stood at 1100 µM; in [4], 865 µM. Also, the EC50 in series [5] came to 566 µM. Moreover, in [7], the “Ratio IC50/EC50” value is 1.5.
As for `CC[C@H](C)[C@H](N)C(=O)NCCCC[C@H](NC(=O)[C@@H]1CCCN1C(=O)[C@H](CCCNC(=N)N[N+](=O)[O-])NC(=O)CC/C(C)=C/Cc1c(O)c2c(c(C)c1OC)COC2=O)C(=O)N[C@H](C(=O)OC)[C@@H](C)O` (Mycophenolyl-[Arg(NO2)]PK(Ile)T-OMe), the figures for the Activity with Jurkat [9] and in the series with Jurkat [10] were 52.77% and 52.48%, respectively. Also, the IC50 in [4] was 533 µM. Besides, in series [5], the EC50 was found to be 152 µM. Moreover, in [7], the “Ratio IC50/EC50” value was 3.5.
Taken in the same sequence, the figures for `COC(=O)[C@@H](NC(=O)[C@H](CCCCNC(=O)[C@@H](N)CC(C)C)NC(=O)[C@@H]1CCCN1C(=O)[C@H](CCCNC(=N)N[N+](=O)[O-])NC(=O)CC/C(C)=C/Cc1c(O)c2c(c(C)c1OC)COC2=O)[C@@H](C)O` (Mycophenolyl-[Arg(NO2)]PK(Leu)T-OMe) were 63.04%, 61.34%, 519 µM, 161 µM and 3.2.
Turning to `COC(=O)[C@@H](NC(=O)[C@H](CCCCNC(=O)CCN)NC(=O)[C@@H]1CCCN1C(=O)[C@H](CCCNC(=N)N[N+](=O)[O-])NC(=O)CC/C(C)=C/Cc1c(O)c2c(c(C)c1OC)COC2=O)[C@@H](C)O` (Mycophenolyl-[Arg(NO2)]PK(βAla)T-OMe), the Activity in the series with Jurkat [9] is 75.89%. Besides, the IC50 in the series with Jurkat [3] amounted to 786 µM; in series [4] it was 588 µM. For the same molecule, in series [5], the EC50 came out at 154 µM. Also, the “Ratio IC50/EC50” value in [7] is listed as 3.8.
`COC(=O)[C@@H](NC(=O)[C@H](CCCCN)NC(=O)[C@@H]1CCCN1C(=O)[C@H](CCCNC(=N)N[N+](=O)[O-])NC(=O)CC/C(C)=C/Cc1c(O)c2c(c(C)c1OC)COC2=O)[C@@H](C)O` (Mycophenolyl-[Arg(NO2)]PKT-OMe): the EC50 came out at 664 µM in the series with Jurkat [1] and 35.4 µM in series [5]. Further, the remaining at 72 h in series [8] is 50%. For the same molecule, the outcome in the series with PBMC was inactive. Besides, the figures for the “Ratio IC50/EC50” value in series [2] and in series [7] were 1.5 and 18, respectively. Further, the values for the IC50 (in the series on Jurkat [3]; in series [4]) were 971 µM and 634 µM, respectively.

As a reminder, the EC50 is the concentration giving half of the maximal effect. Usually IC50 stands for the concentration at which inhibition is half-maximal.

The record behind these values is ChEMBL document CHEMBL4680189, “Immunosuppressive properties of amino acid and peptide derivatives of mycophenolic acid” (Eur J Med Chem, 2020).
